Consider two compounds from ChEMBL document CHEMBL4354813, “Design, Synthesis, and Pharmacological Evaluation of Potent Positive Allosteric Modulators of the Glucagon-like Peptide-1 Receptor (GLP-1R)” (J Med Chem, 2020).

The target of series [1] is T1, Solute carrier organic anion transporter family member 1B1 (Homo sapiens, UniProt Q9Y6L6).
T1 sequence (Q9Y6L6 whole entry): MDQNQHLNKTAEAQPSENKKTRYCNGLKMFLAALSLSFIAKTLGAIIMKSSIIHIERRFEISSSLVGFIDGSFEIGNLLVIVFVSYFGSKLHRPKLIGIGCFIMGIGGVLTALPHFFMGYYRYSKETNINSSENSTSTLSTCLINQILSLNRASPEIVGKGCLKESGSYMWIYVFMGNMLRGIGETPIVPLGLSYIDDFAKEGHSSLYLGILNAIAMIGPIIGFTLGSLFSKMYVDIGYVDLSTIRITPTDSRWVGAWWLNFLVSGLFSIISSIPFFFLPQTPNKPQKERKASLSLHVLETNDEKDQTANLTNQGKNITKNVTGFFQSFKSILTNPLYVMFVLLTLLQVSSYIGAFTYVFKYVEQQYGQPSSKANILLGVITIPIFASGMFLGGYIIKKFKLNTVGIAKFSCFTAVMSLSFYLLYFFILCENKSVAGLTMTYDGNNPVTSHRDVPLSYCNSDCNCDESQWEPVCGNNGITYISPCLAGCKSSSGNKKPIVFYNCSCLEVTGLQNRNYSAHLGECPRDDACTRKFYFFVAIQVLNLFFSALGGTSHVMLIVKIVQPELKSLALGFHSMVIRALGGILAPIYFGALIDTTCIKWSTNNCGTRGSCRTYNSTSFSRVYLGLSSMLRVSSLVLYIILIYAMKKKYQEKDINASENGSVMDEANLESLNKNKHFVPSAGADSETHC
Description: Substrate activity at human OATP1B1 expressed in HEK293 cells assessed as increase in compound uptake at 1 uM LC-MS/MS analysis. It counts as ADME, cell-based. Conditions: hek293, 1 µM, TDE = time-dependent effect. The procedure, abridged: (§1)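 HEK-TR cells overexpressing hOATP1B1 or hOATP1B3, run in parallel with control HEK-TR cells, seeded at 1 x 10⁵ cells/well one day before. Time-dependent uptake of 1 μM compound in HBSS at 37 °C, quadruplicates. Uptake stopped with ice-cold buffer, cells washed, lysed and quantified by LC-MS/MS. Uptake ratio calculated against the control cells.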

Series [2] deals with T2, Solute carrier organic anion transporter family member 1B3 (Homo sapiens, UniProt Q9NPD5).
T2 sequence (Q9NPD5 whole entry): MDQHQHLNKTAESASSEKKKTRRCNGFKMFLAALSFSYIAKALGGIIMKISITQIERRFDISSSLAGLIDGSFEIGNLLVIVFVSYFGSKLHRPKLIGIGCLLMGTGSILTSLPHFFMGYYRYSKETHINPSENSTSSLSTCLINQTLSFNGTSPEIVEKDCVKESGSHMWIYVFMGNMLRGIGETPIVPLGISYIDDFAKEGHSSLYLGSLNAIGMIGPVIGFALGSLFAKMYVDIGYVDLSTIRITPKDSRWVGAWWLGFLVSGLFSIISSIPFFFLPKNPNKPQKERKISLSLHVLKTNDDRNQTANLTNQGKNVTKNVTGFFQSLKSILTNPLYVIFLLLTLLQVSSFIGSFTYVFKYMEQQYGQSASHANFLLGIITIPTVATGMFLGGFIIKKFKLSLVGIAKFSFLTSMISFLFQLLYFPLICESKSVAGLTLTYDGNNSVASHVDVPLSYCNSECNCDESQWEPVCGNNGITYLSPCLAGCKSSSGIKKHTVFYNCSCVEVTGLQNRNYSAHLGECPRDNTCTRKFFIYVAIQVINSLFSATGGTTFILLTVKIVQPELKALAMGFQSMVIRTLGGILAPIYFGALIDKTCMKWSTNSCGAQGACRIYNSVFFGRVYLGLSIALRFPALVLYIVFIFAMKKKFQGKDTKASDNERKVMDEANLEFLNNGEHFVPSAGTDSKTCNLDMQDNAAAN
The experiment in a line: Substrate activity at human OATP1B3 expressed in HEK293 cells assessed as increase in compound uptake at 1 uM LC-MS/MS analysis. Type of series: ADME, cell-based. Conditions: hek293, 1 µM, TDE = time-dependent effect. The procedure, abridged:
as §1

The next series addresses T3, OATP1B1 (Homo sapiens, UniProt Q9Y6L6).
T3 sequence (Q9Y6L6 whole entry): T1 sequence (Q9Y6L6 whole entry)
The experiment in a line: Substrate activity at human OATP1B1 expressed in HEK293 cells assessed as increase in compound uptake at 1 uM incubated up to 15 mins LC-MS/MS analysis relative to control relative to control. Type of series: ADME, cell-based. Conditions: HEK293 cells expressing human OATP1B1, read-out: FC. The procedure, abridged: as §1

A further series has as its target T4, OATP1B3 (Homo sapiens, UniProt Q9NPD5).
T4 sequence (Q9NPD5 whole entry): T2 sequence (Q9NPD5 whole entry)
Description: Substrate activity at human OATP1B3 expressed in HEK293 cells assessed as increase in compound uptake at 1 uM incubated up to 15 mins LC-MS/MS analysis relative to control relative to control. It counts as ADME, cell-based. Conditions: HEK293 cells expressing human OATP1B3, read-out: FC. The procedure, abridged: as §1

Series [3] in a line: Solubility in pH 7.4 buffer. It counts as physicochemical.
The nature of series [4]: Clearance in mouse hepatocytes assessed per million cells by LC-MS/MS analysis. It counts as ADME, cell-based, Hepatocyte. The procedure, abridged: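 Intrinsic clearance in primary human hepatocytes ([…] as printed) or mouse hepatocytes, compound 0.5–5 µM; quinidine or ketoconazole added to define CYP2D6/CYP3A4 contribution; LC-MS/MS analysis.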
Series [5] in a line: Cmax in C57Bl6 mouse at 10 mg/kg, po administered as single dose measured up to 24 hrs ESI-LC/MS-MS analysis. On the set-up: dose 10 mg/kg, route oral. It counts as ADME, organism-based. Conditions: in vivo. The procedure, abridged: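 Single dose of compound: 3 mg/kg i.v. in solution (75% water : 25% of 75% Glycoferol/25% Cremophor) or 10 mg/kg p.o. as wet-milled suspension (0.6% methylcellulose, 0.5% Tween 80 in water); male Wistar rats n=3 per route, female C57Bl6 mice n=24 per route. Plasma sampled 0.25–24 h (p.o.), 0.083–24 h (i.v.); heparinized plasma, acetonitrile precipitation, ESI-LC/MS-MS (LOQ 1 ng/mL rat, 5 ng/mL mouse); noncompartmental analysis, linear trapezoidal.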

Series [6] is described as follows: Volume of distribution at steady state in Wistar rat at 3 mg/kg, iv administered as single dose treated 2 hrs after dosing with 40 mg/kg, po OATP/MRP2 inhibitor rifampicin and measured up to 24 hrs ESI-LC/MS-MS analysis. It counts as ADME, organism-based. Conditions: in vivo, read-out: Vdss.
Series [7] is described as follows: Metabolic lability in mouse liver microsomes incubated up to 20 mins by LC-MS/MS analysis. On the technique in general: Microsomes from liver hold many membrane-bound enzymes, among them those of drug oxidation.
The species named for a further series is Rattus norvegicus. The experiment in a line: Improvement in GLP1(9-36)NH2-mediated glucose-stimulated insulin secretion in dispersed rat pancreatic islets at <10 uM incubated for 2 hrs by ELISA. Type of series: functional. The procedure, abridged:
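Dispersed rat islets pre-incubated 1 h in Krebs-Ringer (5.6 mM glucose), then 2 h at 37 °C at 15 mM glucose with GLP1(9-36)NH2 1, 10 or 100 nM ± compound 1 µM, DMSO vehicle. Supernatant insulin measured by HTRF-based ELISA, expressed as % of total insulin and n-fold vs respective control; N≥9 per condition.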

The next series deals with Pancreatic islet. The experiment in a line: Inhibition of glucose-stimulated insulin secretion in dispersed GLP-1(-/-) mouse pancreatic islets at 10 uM incubated for 2 hrs by ELISA. Type of series: functional, cell-based. For orientation: ELISA stands for enzyme-linked immunosorbent assay.

Molecules are shown by their SMILES. Active and inactive are the calls of the source. The rule behind the calls is not given here.

For orientation: solubility means how much of the substance goes into solution per volume. A higher solubility goes with much dissolved substance. Broadly, the Cmax is the maximum level reached in the sampled fluid or tissue. For the compound `CC(C)(C)OC(=O)n1c2c(c3ccccc31)C[C@H]1C(=O)N3C[C@@H](CC(=O)O)C[C@H]3[C@@H]2N1C(=O)CC1CCC(F)(F)CC1`, the Activity entry in series [1] and in [2] was “Tde” throughout. Further, the uptake ratio at 0.25 h, 1 µM at OATP1B1 and on OATP1B3 was 6 to 22 throughout. The solubility in series [3] is over 853 µM. In addition, the CLH in [4] was found to be 0.145 mL/h/10^6 cells. The same compound yielded a Cmax in series [5] of 227 ng/mL. The Vd in series [6] came to 0.815 L/kg. In addition, the metabolized at 20 min in [7] was found to be 5%.

Take `CC(O)CCN1C[C@H]2c3c(c4ccccc4n3C(=O)OC(C)(C)C)C[C@@H](C1=O)N2C(=O)CC1CCC(F)(F)CC1` (stereo partly specified): the result in the series listed under Rattus norvegicus was Active. Also, in the series on Pancreatic islet, the inhibition result was “Active”.
